These results are taken from article PMC3338355 (Biochemistry, 2011).

Non-standard residues stand in square brackets, D forms with d. No end group written: not given here. pS = N[C@@H](COP(=O)(O)O)C(=O)O

For assay [1], the target named is T1, Dullard 46–244 (Homo sapiens, UniProt O95476).
T1 sequence (O95476 46-244): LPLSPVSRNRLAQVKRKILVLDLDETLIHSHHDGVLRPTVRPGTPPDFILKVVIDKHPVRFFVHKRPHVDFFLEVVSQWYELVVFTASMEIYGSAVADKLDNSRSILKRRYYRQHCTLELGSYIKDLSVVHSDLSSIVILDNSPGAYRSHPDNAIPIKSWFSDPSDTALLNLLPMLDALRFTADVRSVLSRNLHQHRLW
As to the kind of experiment: MESG-coupled phosphatase assay. It counts as biochemical. Particulars: MESG-coupled phosphatase assay (EnzChek E-6646), 25°C. The method, boiled down:
(§1)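 Dullard residues 46–244 expressed in E. coli and purified to >95% by SDS/PAGE. Substrates were Pro/Thr/Ser-containing phosphoserine nonapeptides representing lipin1 phosphorylation sites. Dephosphorylation was followed as phosphate release under steady-state conditions to derive kcat/Km. The MESG-coupled assay and the molybdate green assay were used as independent read-outs.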

In assay [2] the target is T1, Dullard 46–244. Briefly: Biomol Green phosphate reagent. It counts as biochemical. Particulars: values in parentheses, 25 °C. The method, boiled down: as §1
The test system of a further assay is dullard. Particulars: dullard-catalyzed hydrolysis of generic substrate; cited from earlier work.

Turning to PIL[pS]EGASR [S110], the kcat/Km on Dullard 46–244 [1] stood at 650 M⁻¹ s⁻¹. On Dullard 46–244 [2], the Km is 700 µM, the kcat was determined as 0.28 ± 0.02 s⁻¹ and the kcat/Km turned out to be 400 M⁻¹ s⁻¹.

Consider `O=[N+]([O-])c1ccc(OP(=O)(O)O)cc1` [pNPP, p-nitrophenyl phosphate], for which, in the assay on dullard, the Km is 18000 µM, the kcat was 1 s⁻¹ and the kcat/Km was 56 M⁻¹ s⁻¹.

On to SGSRP[pS]TP [S248], for which the kcat/Km on Dullard 46–244 [1] was determined as 750 M⁻¹ s⁻¹. For the same compound, at Dullard 46–244 [2], the Km was 700 µM, the kcat came out at 0.01 ± 0.002 s⁻¹ and the kcat/Km was determined as 14 M⁻¹ s⁻¹.

With DNMNT[pS]EDE [S176], the kcat on Dullard 46–244 [2] is above 0.5 s⁻¹.
